# Values joined by “and” are separate entries in the source; they are usually repeats but may differ in a detail not shown here. Equal values may be shown once.
# Key:
# [1] = tested on: Mus musculus; test: Protection against chloroform induced arrhythmias was measured in mice after sc administration at given dose; assay type: functional
# In short: (§1)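 Groups of 10 unanesthetized mice got sc injection of drug in 0.9% saline. After 20 min observation they were placed one by one in chloroform-vapor-saturated air. When breathing stopped, the thorax was opened and the heart inspected by eye; coordinated ventricular contractions counted as protected.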
# [2] = tested on: Mus musculus; test: Protection against chloroform induced arrhythmias in mice after subcutaneous administration at 100 mg/kg dose.; assay type: functional; in short: as §1
# [3] = tested on: Canis familiaris; test: Ventricular rate was measured in anesthetized dog at 0.026 dose; assay type: functional, Canis lupus familiaris, Heart
# [4] = organism: Mus musculus; test: Percentage toxicity measured as ataxia.; assay type: organism-based; details: in vivo
# In short: (§2)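 Mice (groups of 10) were dosed sc with drug in 0.9% saline and watched for 20 min for overt toxicity (ataxia, convulsions, loss of righting reflex, death) before chloroform exposure.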
# [5] = Percentage toxicity measured as death of mice.; assay type: organism-based; design: concentration or dose not given beside the values; details: mouse, in vivo; read-out: Death
# [6] = tested on: Canis familiaris; test: MABP value was measured in anesthetized dog at 0.026 dose; assay type: functional, Canis lupus familiaris; details: in the assay text read “unanesthetized dog” for “anesthetized dog”
# In short: (§3)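 Adult female dogs (6.7–14.5 kg) had the left anterior descending coronary artery ligated in two stages the day before testing. Dogs were unanesthetized. Ectopic beats (% of ventricular rate) and mean arterial pressure were read at maximal antiarrhythmic effect against the cumulative dose.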
# [7] = tested on: Canis familiaris; test: % ectopic beats was measured in anesthetized dog at 0.053 dose; assay type: functional, Canis lupus familiaris, Heart; details: in the assay text read “unanesthetized” for “anesthetized”; in short: as §3
# [8] = organism: Mus musculus; test: Percentage toxicity measured as convulsions.; assay type: organism-based; details: in vivo; in short: as §2
# [9] = organism: Canis familiaris; test: (§4) The dose at which toxicity was measured; assay type: organism-based, Canis lupus familiaris; design: unit: mmol/kg; details: dog, in vivo
# In short: (§5)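 Adult female dogs (6.7–14.5 kg) had two-stage ligation of the left anterior descending coronary artery the day before testing. After control ventricular rate, % ectopic beats and mean arterial pressure were recorded, the drug (HCl salt, isotonic solution) was infused iv without anesthesia at 0.1, 0.5 or 1.0 (mg/kg)/min, mostly 0.5. Infusion continued until the arrhythmia was abolished or cardiovascular/CNS toxicity appeared. Cumulative dose is given in mmol/kg; toxicity included convulsion and P-R prolongation ≥25%.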
# [10] = organism: Canis familiaris; test: as §4; assay type: organism-based, Canis lupus familiaris; details: dog, in vivo; in short: as §5
# [11] = tested on: Canis familiaris; test: % ectopic beats was measured in anesthetized dog at 0.026 dose; assay type: functional, Canis lupus familiaris, Heart; details: in the assay text read “unanesthetized” for “anesthetized”; in short: as §3
# [12] = organism: Mus musculus; test: Percentage toxicity measured as loss of righting reflex.; assay type: organism-based; details: in vivo; in short: as §2
# [13] = tested on: Canis familiaris; test: MABP value was measured in anesthetized dog at 0.053 dose; assay type: functional, Canis lupus familiaris; details: in the assay text read “unanesthetized dog” for “anesthetized dog”; in short: as §5
# [14] = tested on: Canis familiaris; test: Ventricular rate was measured in anesthetized dog at 0.053 dose; assay type: functional, Canis lupus familiaris, Heart; details: in the assay text read “unanesthetized dog” for “anesthetized dog”; in short: as §5
# [15] = organism: Canis familiaris; test: The dose at which toxicity was measured.; assay type: organism-based, Canis lupus familiaris; details: dog, in vivo; in short: as §5
# [16] = tested on: Canis familiaris; test: MABP value was measured in anesthetized dog at 0.042 dose.; assay type: functional, Canis lupus familiaris; details: in the assay text read “unanesthetized dog” for “anesthetized dog”; in short: as §5
# [17] = tested on: Canis familiaris; test: Ventricular rate was measured in anesthetized dog at 0.042 dose; assay type: functional, Canis lupus familiaris, Heart; details: in the assay text read “unanesthetized dog” for “anesthetized dog”; in short: as §5
# [18] = organism: Canis familiaris; test: Toxicity of blood level was measured; assay type: organism-based, Canis lupus familiaris; details: dog, in vivo
# In short: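 In coronary-ligated conscious dogs under iv infusion, blood was sampled at toxicity. Drug was extracted with methylene chloride at pH 10.3 (ammonium citrate/ammonia) with another analogue as internal standard, then derivatized with heptafluorobutyrylimidazole. Assay was GC-FID on 3% JXR, quantified from drug/internal standard peak-height ratio against standard curves; results in μmol/mL.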
# [19] = tested on: Mus musculus; test: Protection against chloroform induced arrhythmias was measured in mice after sc administration at given dose.; assay type: functional; details: Mus musculus, sc; read-out: ED50; in short: as §1
# [20] = tested on: Canis familiaris; test: MABP value was measured in anesthetized dog at 0.005 dose.; assay type: functional, Canis lupus familiaris; details: in the assay text read “unanesthetized dog” for “anesthetized dog”; in short: as §3
# [21] = tested on: Canis familiaris; test: MABP value was measured in anesthetized dog at 0.021d ose.; assay type: functional, Canis lupus familiaris; details: in the assay text read “unanesthetized dog” for “anesthetized dog”; in short: as §3
# [22] = tested on: Canis familiaris; test: MABP value was measured in anesthetized dog at 0.026 dose.; assay type: functional, Canis lupus familiaris; details: in the assay text read “unanesthetized dog” for “anesthetized dog”; in short: as §3
# [23] = tested on: Canis familiaris; test: Ventricular rate was measured in anesthetized dog at 0.005 dose; assay type: functional, Canis lupus familiaris, Heart; details: in the assay text read “unanesthetized dog” for “anesthetized dog”; in short: as §5
# [24] = organism: Canis familiaris; test: Blood level was measured in […] at 0.017 dose.; assay type: functional, Canis lupus familiaris
# [25] = tested on: Canis familiaris; test: % ectopic beats was measured in anesthetized dog at 0.042 dose.; assay type: functional, Canis lupus familiaris, Heart; details: in the assay text read “unanesthetized” for “anesthetized”; in short: as §3
# [26] = tested on: Canis familiaris; test: MABP value was measured in anesthetized dog at 0.029 dose.; assay type: functional, Canis lupus familiaris; details: in the assay text read “unanesthetized dog” for “anesthetized dog”; in short: as §3
# [27] = tested on: Canis familiaris; test: % ectopic beats was measured in anesthetized dog at 0.021d ose.; assay type: functional, Canis lupus familiaris, Heart; details: in the assay text read “unanesthetized” for “anesthetized”; in short: as §3
# [28] = tested on: Canis familiaris; test: MABP value was measured in anesthetized dog at 0.017 dose.; assay type: functional, Canis lupus familiaris; details: in the assay text read “unanesthetized dog” for “anesthetized dog”; in short: as §3
# [29] = tested on: Canis familiaris; test: % ectopic beats was measured in anesthetized dog at 0.005 dose.; assay type: functional, Canis lupus familiaris, Heart; details: in the assay text read “unanesthetized” for “anesthetized”; in short: as §3
# [30] = tested on: Canis familiaris; test: Blood level was measured in anesthetized dog at 0.029 dose.; assay type: functional, Canis lupus familiaris
# [31] = tested on: Canis familiaris; test: Ventricular rate was measured in anesthetized dog at given 0.017 dose; assay type: functional, Canis lupus familiaris, Heart; details: in the assay text read “unanesthetized” for “anesthetized”
# In short: (§6)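 Adult female dogs (6.7–14.5 kg) had ventricular arrhythmias from two-stage ligation of the left anterior descending coronary artery the day before. Ventricular rate (bpm) was read at maximal antiarrhythmic effect against cumulative dose.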
# [32] = tested on: Canis familiaris; test: Ventricular rate was measured in anesthetized dog at 0.029 dose; assay type: functional, Canis lupus familiaris, Heart; details: in the assay text read “unanesthetized dog” for “anesthetized dog”; in short: as §5
# [33] = tested on: Canis familiaris; test: % ectopic beats was measured in anesthetized dog at 0.017 dose.; assay type: functional, Canis lupus familiaris, Heart; details: in the assay text read “unanesthetized” for “anesthetized”; in short: as §3
# [34] = tested on: Canis familiaris; test: % ectopic beats was measured in anesthetized dog at 0.026 dose.; assay type: functional, Canis lupus familiaris, Heart; details: in the assay text read “unanesthetized” for “anesthetized”; in short: as §3
# [35] = organism: Canis familiaris; test: Toxicity of the compound; assay type: organism-based, Canis lupus familiaris; details: dog, in vivo; in short: as §5
# [36] = tested on: Canis familiaris; test: % ectopic beats was measured in anesthetized dog at 0.029 dose.; assay type: functional, Canis lupus familiaris, Heart; details: in the assay text read “unanesthetized” for “anesthetized”; in short: as §3
# [37] = tested on: Canis familiaris; test: Ventricular rate was measured in anesthetized dog at 0.021 dose; assay type: functional, Canis lupus familiaris, Heart; details: in the assay text read “unanesthetized dog” for “anesthetized dog”; in short: as §5
# [38] = tested on: Canis familiaris; test: % ectopic beats was measured in anesthetized dog at 0.21+/-0.19 dose; 4+/-3; assay type: functional, Canis lupus familiaris, Heart
# [39] = tested on: Canis familiaris; test: MABP value was measured in anesthetized dog at 0.21+/-0.19 dose.; assay type: functional, Canis lupus familiaris
# [40] = tested on: Mus musculus; test: Ataxia was measured in mice after sc administration at given dose.; assay type: functional
# In short: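 Mice in groups of 10 received drug sc in 0.9% saline and were watched 20 min for overt toxicity before chloroform exposure. At least three doses were given.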
# [41] = tested on: Canis familiaris; test: Ventricular rate was measured in anesthetized dog at 0.21+/-0.19 dose; assay type: functional, Canis lupus familiaris, Heart; details: in the assay text read “unanesthetized” for “anesthetized”; in short: as §6
smiles,measurement,setting,value
CCN(CC)CCN1C(=O)CC2(CCCc3ccc(O)cc32)C1=O (stereo not given),ED50,[1],150 µmol/kg
same,Protection,[2],90%
same,Ventricular rate,[3],132 beats min-1
same,Ataxia,[4],0%
same,mortality,[5],0%
same,MABP,[6],130 mmHg
same,Etopic beats,[7],7%
same,Convulsion,[8],0%
same,Cumulative dose,[9],0.026 mM/kg
same,Cumulative dose,[10],0.042
same,Etopic beats,[11],3%
same,Loss of righting reflex,[12],0%
same,MABP,[13],135 mmHg
same,Ventricular rate,[14],102 beats min-1
CCN(CC)CCCCN1C(=O)CC2(CCCc3ccc(O)cc32)C1=O (stereo not given),Cumulative dose,[15],0.063
same,MABP,[16],100 mmHg
same,Ventricular rate,[17],147 beats min-1
same,Blood level,[18],> 28 µM
same,ED50,[19],130 µmol/kg
same,Protection,[2],100%
same,Ventricular rate,[3],132 beats min-1
same,MABP,[20],80 mmHg
same,MABP,[21],70 mmHg
same,Ataxia,[4],0%
same,MABP,[22],90 mmHg
same,Ventricular rate,[23],162 beats min-1
same,mortality,[5],0%
same,Blood level,[24],0.016 uM ml-1
same,Etopic beats,[25],0%
same,MABP,[26],90 mmHg
same,Etopic beats,[27],0%
same,MABP,[28],95 mmHg
same,Etopic beats,[29],2%
same,Blood level,[30],0.007 uM ml-1
same,Convulsion,[8],0%
same,Ventricular rate,[31],153 beats min-1
same,Cumulative dose,[9],> 0.058 and > 0.126
same,Ventricular rate,[32],141 beats min-1
same,Loss of righting reflex,[12],0%
same,Etopic beats,[33],2%
same,Etopic beats,[34],0%
same,Blood level,[35],0.01 uM ml-1
same,Etopic beats,[36],0%
same,Ventricular rate,[37],168 beats min-1
CCN(CC)CC(=O)Nc1c(C)cccc1C [LIDOCAINE],Cumulative dose,[15],0.27
same,ED50,[19],260 µmol/kg
same,Protection,[2],100%
same,Ataxia,[4],100%
same,mortality,[5],0%
same,Etopic beats,[38],4%
same,Convulsion,[8],100%
same,MABP,[39],101 mmHg
same,Loss of righting reflex,[12],100%
same,ED50,[40],180 µmol/kg
same,Ventricular rate,[41],133 beats min-1
